Experimental data as given in ChEMBL document CHEMBL1138697, “Development of a new class of potential antiatherosclerosis agents: NO-donor antioxidants” (Bioorg Med Chem Lett, 2004).

Legend:
[1] = organism: Rattus norvegicus; test: Tested for inhibition of ferrous salt/ascorbate induced lipidic peroxidation of membrane lipid of rat hepatocytes; format: functional; settings: Hepatocyte
In short: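 Rat liver microsomes (male Wistar, 200-250 g) were prepared by differential centrifugation and used at 2 mg prot/mL. Incubation was at 37°C, pH 7.4, Tris-HCl/KCl, with 100 μM ascorbate and compounds in DMSO (≤5%). TBARS were read at 543 nm against an MDA standard, using the 30-min plateau. IC50 came from % inhibition vs control by non-linear regression.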

[2] = organism: Rattus norvegicus; test: Vasodilating activity in rat aorta strip in absence of 1H-[1,2,4]oxadiazolo[4,3-a]quinoxalin-1-one (ODQ); format: functional, organism-based
In short: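 Rat aortic strips were precontracted with 1 μM L-phenylephrine and relaxation was measured. The method follows an earlier published procedure with minor changes.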

[3] = organism: Rattus norvegicus; test: Vasodilating activity in rat aorta strip in presence of 1H-[1,2,4]oxadiazolo[4,3-a]quinoxalin-1-one (ODQ); format: functional, organism-based
In short: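 Rat aortic strips were precontracted with 1 μM L-phenylephrine. ODQ 1 μM was added to the bath at least 5 min before contraction, in a separate series of experiments, and relaxation was then measured.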

SMILES | IC50 [1] | EC50 [2] | EC50 [3]
O=S(=O)(c1ccccc1)c1c(OCCCc2ccc(O)cc2)no[n+]1[O-] | 47000 nM | 10 nM | 360 nM
CCOc1no[n+]([O-])c1S(=O)(=O)c1ccccc1 | 110000 nM | 10 nM | 1200 nM
CC(C)(C)c1cc(CCCOc2no[n+]([O-])c2S(=O)(=O)c2ccccc2)cc(C(C)(C)C)c1O | 2000 nM | 110 nM | 4800 nM
O=[N+]([O-])OCCCc1ccc(O)cc1 | 143000 nM | 1000 nM | 
Cc1ccc(O)cc1 [p-CRESOL] | 290000 nM |  | 
CC(C)(C)c1cc(CCCO[N+](=O)[O-])cc(C(C)(C)C)c1O | 2000 nM | 40000 nM | 
Cc1c(C)c2c(c(C)c1O)CCC(C)(C)O2 [APC-100] | 170 nM |  | 
Cc1cc(C(C)(C)C)c(O)c(C(C)(C)C)c1 [BUTYLATED HYDROXYTOLUENE] | 1700 nM |  | 
Cc1c(C)c2c(c(C)c1O)CCC(C)(COc1no[n+]([O-])c1S(=O)(=O)c1ccccc1)O2 (stereo unspecified) | 490 nM | 40 nM | 670 nM
Cc1c(C)c2c(c(C)c1O)CCC(C)(COCCCO[N+](=O)[O-])O2 (stereo unspecified) | 150 nM | 1200 nM | 
